The values that follow come from article PMC6933791 (ACS Omega, 2019).

The test system of data set [1] is A549 cells. Description: Cell binding of radiolabeled compound. Details: species or system human. In short, it runs like this:
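A549 and MRC-5 cells were grown in DMEM with 10% FBS and 1% penicillin/streptomycin (37 °C, 5% CO2), trypsinised, resuspended in PBS pH 7.4 and trypan-blue counted. Labelled test compound (0.1 μM), 99mTc-chelator alone (1.3 μM), or test compound plus 10-fold excess unlabelled cardenolide was shaken with 250 000 viable cells/tube (140 rpm, 120 min, 37 °C). Pellets were counted. Three biological × three technical replicates.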

Data set [2] has as its system Na+/K+-ATPase α1,2,3 subunit of the porcine cortex. Description: Na+/K+-ATPase inhibition assay. Format: biochemical. The settings on record: 0.1 μM compound, 30 min co-incubation, positive control = 100% activity. In short, it runs like this: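 Porcine cortex Na+/K+-ATPase (α1,2,3; 0.05 U/mL) was preincubated 30 min with test compound (0.1 μM) in 40 mM Tris–HCl pH 7.5, 80 mM NaCl, 1 mM EDTA and 8 mM MgAc2. ATP (4 mM) was then added and the reaction stopped after 30 min. Released Pi was read by malachite green at 600 nm after subtracting the no-enzyme control. Uninhibited enzyme defined 100% activity. Run in triplicate.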

Data set [3] has as its system A549 cells. Description: MTT cell viability assay, A549. The class given is cell-based. As to conditions: read-out: IC50 A549 cell line, 48 h, human non-small-cell lung cancer A549. In short, it runs like this:
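A549 cells (1 × 10^4/well), cultured in DMEM with 10% FBS and antibiotics, were exposed to a range of concentrations of the […] test compound for 48 h. MTT was added (1 mg/mL final) for 4 h at 37 °C, formazan was dissolved in DMSO, and absorbance was read at 570 nm. Cells given 0.5% DMSO defined 100% viability. IC50 came from dose–response curves.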

Data set [4] concerns MRC-5 cells. Description: MTT cell viability assay, MRC-5. Format: cell-based. As to conditions: read-out: IC50 non-tumor MRC-5 cell line, 48 h, human fetal lung fibroblast MRC-5.
Data set [5] can be described thus: Radiochemical stability in saline. The class given is physicochemical. As to conditions: NaCl 0.9% (w/v), room temperature (23 °C), up to 24 h. In short, it runs like this: (§1)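 The 99mTc-labelled test compound was incubated in 0.9% NaCl at 23 °C or in plasma at 37 °C with agitation. Samples were taken at 1, 2, 4, 8 and 24 h. Radiochemical purity was measured by TLC in acetone (free pertechnetate) and glacial acetic acid/water 15:85 (99mTcO2), with strips counted by scintillation. There were 6 samples per time point, each assessed in duplicate.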

A short description of data set [6]: Radiochemical stability in plasma. Format: in vitro ADME. As to conditions: 37 °C, under agitation, up to 24 h. A digest of the protocol:
as §1

Data set [7] can be described thus: Blood clearance in healthy mice. Format: in vivo. As to conditions: healthy BALB/c mice, i.v. tail vein. A digest of the protocol:
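Female BALB/c mice (20 g, 8 weeks old; n = 6 per time point) received 100 μL (3.7 MBq) of diluted 99mTc-labelled test compound (final volume 1800 μL) by tail vein. Blood was sampled at 5, 15, 30, 60, 120 and 240 min, weighed and counted for radioactivity. Percent injected dose per mL blood (%ID/mL) was plotted against time.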

Data set [8] can be described thus: Biodistribution in healthy mice. The class given is in vivo, BALB/c mice. The settings on record: i.v.

As to `O=C([O-])CN(CCN(CC(=O)[O-])CC(=O)[O-])CCN(CC(=O)[O-])CC(=O)[O-].[99Tc+4]` [^99mTc-DTPA, reference compound], the “Affinity to A549 cancer cells” value in data set [1] (1.3 μM, 2 h incubation, 37 °C) is “low affinity”.

With `O=C(O)CN(CCN(CC(=O)O)CC(=O)O)CCN(CC(=O)O)CC(=O)O` [DTPA, diethylenetriaminepentaacetic acid], the “Na+/K+-ATPase enzymatic activity remaining” value in data set [2] was “no influence”.

With ^99mTc-DTPA–digitoxigenin, the IC50 in data set [3] worked out at 0.12 µM. Besides, the IC50 in data set [4] came to 0.78 µM. For the same compound, in data set [2], the “Na+/K+-ATPase enzymatic activity remaining” value is on record as “less than 50%”. In data set [1] (0.1 μM, 10-fold excess of free digitoxigenin, 2 h), the “Binding to A549 cells when co-incubated with free digitoxigenin” value is “reduced to the rate of non-tumor MRC-5 cells”. Besides, in data set [1] (0.1 μM, 2 h incubation, 37 °C), the “Binding to A549 cells compared with non-tumor MRC-5 cells” value is listed as “significantly higher binding”. Besides, in data set [5], the “Radiochemical stability in saline” value is reported as “remained stable”. For the same compound, the “Radiochemical stability in plasma” value in data set [6] is given as “remained stable”. Further, the Blood half-life in data set [7] is reported as 11.7 min. In addition, in data set [8] (30 min), the “Biodistribution, blood” value was determined as 0.51 %ID/g; the “Biodistribution, heart” value is 0.31 %ID/g; the “Biodistribution, intestine” value stood at 24.97 %ID/g; the “Biodistribution, kidney” value amounted to 1.64 %ID/g. Moreover, in data set [8] (30 min), the “Biodistribution, liver” value was found to be 4.74 %ID/g; the “Biodistribution, lungs” value is reported as 1.46 %ID/g; the “Biodistribution, muscle” value was 0.50 %ID/g; the “Biodistribution, spleen” value came to 0.90 %ID/g. Further, the “Biodistribution, thyroid” value in data set [8] (30 min) came to 0.59 %ID/g. Further, in data set [8] (2 h), the “Biodistribution, blood” value came to 0.43 %ID/g; the “Biodistribution, heart” value was 0.32 %ID/g; the “Biodistribution, intestine” value is 27.06 %ID/g; the “Biodistribution, kidney” value was 1.48 %ID/g. Also, in data set [8] (2 h), the “Biodistribution, liver” value is on record as 2.34 %ID/g; the “Biodistribution, lungs” value worked out at 0.6 %ID/g; the “Biodistribution, muscle” value is reported as 0.26 %ID/g; the “Biodistribution, spleen” value was determined as 0.85 %ID/g. In addition, the “Biodistribution, thyroid” value in data set [8] (2 h) worked out at 0.59 %ID/g.

Regarding `C[C@]12CC[C@H](O)C[C@H]1CC[C@@H]1[C@@H]2CC[C@]2(C)[C@@H](C3=CC(=O)OC3)CC[C@]12O` [DIG, digitoxigenin], in data set [2], the “Na+/K+-ATPase enzymatic activity remaining” value is on record as “less than 50%”.
